Consider four compounds from ChEMBL document CHEMBL4266041, “Hydroxybiphenylamide GroEL/ES Inhibitors Are Potent Antibacterials against Planktonic and Biofilm Forms of Staphylococcus aureus” (J Med Chem, 2018).

Activity calls are given as the source filed them. The calls are words filed in the database; no cut-off is given here. Some results are limits rather than exact numbers.

The test system of series [1] is Staphylococcus aureus. Description: Ratio of EC50 for bactericidal activity against Staphylococcus aureus Rosenbach ATCC 25923 in biofilms to EC50 for planktonic growth of Staphylococcus aureus Rosenbach ATCC 25923. The format is functional.
In series [2] the test system is Enterococcus faecium. The series can be described thus: Antibacterial activity against Enterococcus faecium ATCC 19434 after 24 hrs by bacterial proliferation assay. The format is functional, organism-based. The following applies: ATCC 19434, 24 h.
Series [3] concerns Enterobacter cloacae. Description: Antibacterial activity against Enterobacter cloacae subsp. cloacae ATCC 13047 after 24 hrs by bacterial proliferation assay. It is filed as functional, organism-based. As to conditions: subsp. cloacae ATCC 13047, 24 h. The procedure, abridged:
(§1)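 Bacterial growth inhibition in liquid culture. The highest concentration tested was 100 µM. The mean was back-calculated from the average log value. Values above the top concentration were set 0.1 log unit higher.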

Series [4] has as its system HEK293. Description: (§2) Cytotoxicity against HEK293 cells assessed as reduction in cell viability after 48 hrs by Alamar Blue reporter assay. As to conditions: human, hek293, 48 h.
Series [5] has as its target T1, E. coli GroEL/ES (Escherichia coli, UniProt P0A6F5). Description: Inhibition of Escherichia coli GroEL expressed in Escherichia coli DH5alpha/Escherichia coli GroES expressed in Escherichia coli BL21 (DE3) assessed as reduction in GroEL/GroES-mediated denatured MDH refolding after 20 to 40 mins by spectrometric analysis. The procedure, abridged: (§3)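 Uses E. coli GroEL/ES with a denatured MDH or rhodanese reporter. GroEL first forms a binary complex with the denatured reporter. Refolding is started by adding ATP and GroES, then reporter enzyme activity is read. DMSO is the negative control. IC50 values from replicate curves are log-averaged after ROUT outlier screening.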

The test system of series [6] is Staphylococcus aureus. The series can be described thus: Bactericidal activity against planktonic growth of Staphylococcus aureus Rosenbach ATCC 25923 preincubated for 24 hrs followed by compound wash out and measured after 24 hrs. It is filed as functional, organism-based.
Series [7] is described as follows: Therapeutic index, ratio of CC50 for human THLE3 cells to EC50 for methicillin-resistant Staphylococcus aureus ATCC BAA-44. As to conditions: read-out: Ratio CC50/EC50. The format is toxicity. The procedure, abridged:
(§4)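 Ratio of human-cell CC50 to MRSA (ATCC BAA-44) EC50. […] EC50 comes from inhibition of MRSA proliferation in liquid culture. Replicate values were log-transformed, screened for outliers (ROUT, Q 10%), then averaged and back-calculated. Values above 100 µM were entered as 126 µM.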

The nature of series [8]: Cytotoxicity against human THLE3 cells assessed as reduction in cell viability after 48 hrs by Alamar Blue reporter assay. The following applies: for CC50: 48 h. In general terms: Alamar Blue is a resazurin reagent that responds to reducing activity.
The test system of series [9] is Staphylococcus aureus. Description: Bactericidal activity against Staphylococcus aureus Rosenbach ATCC 25923 in biofilms preincubated for 24 hrs followed by compound wash out and measured after 24 hrs. It is filed as functional, organism-based. Summed up:
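ATCC 25923 preculture (TSB + 0.5% glucose, OD600 0.01) grown stagnant 24 h at 37°C to form biofilm, without compound. Wells washed 3× with PBS, then fresh TSB added with compound (100 µM–46 nM, 3-fold, DMSO) for 24 h at 37°C. Washed again, then recovered in fresh TSB 24 h at 37°C.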

Series [10] concerns Pseudomonas aeruginosa. The series can be described thus: Antibacterial activity against Pseudomonas aeruginosa ATCC 10145 after 24 hrs by bacterial proliferation assay. It is filed as functional, organism-based. The following applies: ATCC 10145, 24 h. Summed up: as §1
Series [11] can be described thus: Inhibition of refolded MDH (unknown origin) preincubated with Escherichia coli GroEL/GroES for 45 mins in absence of compound followed by compound addition and measured for 20 to 35 mins by spectrometric analysis.
Series [12] concerns Staphylococcus aureus. The series can be described thus: Antibiofilm activity against Staphylococcus aureus Rosenbach ATCC 25923 after 24 hrs by crystal-violet based UV-Vis spectroscopy. The format is functional, organism-based. The following applies: Rosenbach ATCC 25923, 24 h. Summed up: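 ATCC 25923 colony grown overnight in TSB at 37°C with shaking, precultured 1 h in TSB + 0.5% glucose, then diluted to OD600 0.01. Incubated stagnant at 37°C for 24 h with compound (100 µM–46 nM, 3-fold, DMSO), alongside bacteria-free baseline plates. Wells washed, crystal violet stained 15 min, developed in MeOH:AcOH:H2O, A595.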

The test system of series [13] is Acinetobacter baumannii. Description: Antibacterial activity against Acinetobacter baumannii ATCC 19606 after 24 hrs by bacterial proliferation assay. It is filed as functional, organism-based. The following applies: ATCC 19606 = CIP 70.34 = JCM 6841, 24 h. The procedure, abridged: as §1
Series [14] deals with T1, E. coli GroEL/ES. The series can be described thus: Inhibition of Escherichia coli GroEL expressed in Escherichia coli DH5alpha/Escherichia coli GroES expressed in Escherichia coli BL21 (DE3) assessed as reduction in GroEL/GroES-mediated denatured rhodanese refolding after 45 mins by spectrometric analysis. Summed up:
as §3

The nature of series [15]: Therapeutic index, ratio of CC50 for HEK293 cells to EC50 for methicillin-resistant Staphylococcus aureus ATCC BAA-44. The format is toxicity. The following applies: human, read-out: Ratio CC50/EC50. The procedure, abridged:
as §4

For series [16], the system named is Klebsiella pneumoniae. The series can be described thus: Antibacterial activity against Klebsiella pneumoniae ATCC 13883 after 6 to 8 hrs by bacterial proliferation assay. It is filed as functional, organism-based. The procedure, abridged: as §1
The target in series [17] is T2, Thiosulfate sulfurtransferase (Homo sapiens, UniProt Q16762).
T2 sequence (Q16762 whole entry): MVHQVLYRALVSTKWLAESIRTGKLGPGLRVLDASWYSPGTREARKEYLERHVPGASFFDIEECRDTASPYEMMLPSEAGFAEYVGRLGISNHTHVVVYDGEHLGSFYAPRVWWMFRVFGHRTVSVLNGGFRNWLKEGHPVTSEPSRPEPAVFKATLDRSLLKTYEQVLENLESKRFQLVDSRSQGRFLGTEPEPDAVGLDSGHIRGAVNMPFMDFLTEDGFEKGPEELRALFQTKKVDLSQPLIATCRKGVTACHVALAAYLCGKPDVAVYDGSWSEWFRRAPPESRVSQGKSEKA
Description: Inhibition of refolded rhodanese (unknown origin) preincubated with Escherichia coli GroEL/GroES for 60 mins in absence of compound followed by compound addition by spectrometric analysis.

Series [18] concerns Staphylococcus aureus. The series can be described thus: Antibacterial activity against Staphylococcus aureus ATCC 25923 after 6 to 8 hrs by bacterial proliferation assay. The format is functional, organism-based.
Series [19] relates to Staphylococcus aureus. The series can be described thus: Antibacterial activity against methicillin-resistant Staphylococcus aureus ATCC BAA-44 after 6 to 8 hrs by bacterial proliferation assay. It is filed as functional, organism-based. As to conditions: Staphylococcus aureus, ATCC BAA-44.
Series [20] is described as follows: as §2. As to conditions: human, HEK293 cells.
In series [21] the target is HSP60/HSP10 (Homo sapiens, UniProt P10809). The series can be described thus: Inhibition of human N-terminal octa-His-tagged HSP60 expressed in Escherichia coli Rosetta(DE3) pLysS/human HSP10 expressed in Escherichia coli Rosetta(DE3) assessed as reduction in HSP60/HSP10-mediated denatured MDH refolding after 40 to 60 mins by spectrometric analysis. The procedure, abridged: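 Human HSP60/10 refolding of denatured MDH, run the same way as the GroEL/ES-dMDH assay. A binary complex of chaperonin and denatured MDH is formed, and refolding is started with ATP and HSP10. MDH activity is the read-out. DMSO is the negative control. IC50 values from replicate curves are log-averaged after ROUT outlier screening.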
Chain of HSP60/HSP10 (P10809 whole entry): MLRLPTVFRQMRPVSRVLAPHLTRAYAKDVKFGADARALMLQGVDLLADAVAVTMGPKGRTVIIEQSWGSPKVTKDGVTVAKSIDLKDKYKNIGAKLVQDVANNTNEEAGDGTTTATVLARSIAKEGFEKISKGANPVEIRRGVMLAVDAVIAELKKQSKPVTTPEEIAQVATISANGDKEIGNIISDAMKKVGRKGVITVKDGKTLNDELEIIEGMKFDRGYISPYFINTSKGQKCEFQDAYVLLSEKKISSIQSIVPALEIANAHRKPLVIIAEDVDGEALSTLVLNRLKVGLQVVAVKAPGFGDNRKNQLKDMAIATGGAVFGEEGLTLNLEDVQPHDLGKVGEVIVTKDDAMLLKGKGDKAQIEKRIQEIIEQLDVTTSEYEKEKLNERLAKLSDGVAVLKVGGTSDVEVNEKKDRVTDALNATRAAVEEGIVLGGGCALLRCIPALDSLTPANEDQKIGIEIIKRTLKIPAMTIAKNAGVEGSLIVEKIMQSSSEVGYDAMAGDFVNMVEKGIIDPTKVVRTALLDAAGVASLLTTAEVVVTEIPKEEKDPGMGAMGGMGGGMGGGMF
Chain of HSP60/HSP10 (P61604 whole entry, further chain): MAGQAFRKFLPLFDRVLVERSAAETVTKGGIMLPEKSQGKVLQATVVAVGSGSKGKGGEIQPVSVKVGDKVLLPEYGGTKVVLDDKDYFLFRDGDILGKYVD

Series [22] relates to Staphylococcus aureus. Description: Antibacterial activity against methicillin-resistant Staphylococcus aureus ATCC BAA-44 precultured for 24 hrs passage with compound followed by subculture in presence of compound for 12 days serial passage. The format is functional, organism-based. Summed up:
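Cells from the first well with OD600 >0.2 were sub-cultured 24 h in a fresh compound dilution series. Serial passage ran for 12 days, with EC50 determined after each passage. Averages are from triplicate analyses.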

T1 sequence (P0A6F5 whole entry, looked up): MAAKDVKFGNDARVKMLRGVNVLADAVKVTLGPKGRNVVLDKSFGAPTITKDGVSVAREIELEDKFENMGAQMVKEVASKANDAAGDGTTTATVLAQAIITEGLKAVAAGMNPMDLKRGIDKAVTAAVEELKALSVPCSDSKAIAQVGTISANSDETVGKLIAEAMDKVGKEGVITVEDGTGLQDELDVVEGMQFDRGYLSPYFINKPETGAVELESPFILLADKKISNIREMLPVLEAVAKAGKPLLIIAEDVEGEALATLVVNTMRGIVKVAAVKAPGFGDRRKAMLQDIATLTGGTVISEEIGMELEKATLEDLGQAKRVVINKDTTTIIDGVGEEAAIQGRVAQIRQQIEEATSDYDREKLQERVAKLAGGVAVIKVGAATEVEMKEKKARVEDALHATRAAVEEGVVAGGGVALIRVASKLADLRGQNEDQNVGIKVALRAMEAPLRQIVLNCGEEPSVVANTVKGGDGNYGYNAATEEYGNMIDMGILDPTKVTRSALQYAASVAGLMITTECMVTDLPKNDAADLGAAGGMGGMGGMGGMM

Turning to `O=C(Nc1ccc(Sc2nc3ccccc3s2)cc1)c1cc(Br)cc(Br)c1O`, in series [1], the “Ratio EC50” value is on record as 5 - 15. Besides, the EC50 (in general, the concentration needed to bring the measured effect to its halfway point) in [2] was 0.88 µM; in series [3], above 100 µM; in [6], 0.44 µM; in series [9], 2.3 µM; in [10] it was above 100 µM; in [12] it was 0.54 µM. The half-maximal effective concentration (EC50) is above 100 µM in series [13], above 100 µM in series [16], 0.44 µM in series [18] and 0.52 µM in [19]. Further, the CC50 (in general, the concentration that lowers cell viability or growth by half) was determined as 66 µM in series [4] and 20 µM in series [8]. The IC50 (in general, the concentration at which inhibition is half-maximal) is 2.7 µM in series [5], 8.4 µM in series [11], 1.3 µM in series [14] and above 100 µM in series [17]. The selectivity ratio in series [7] and in series [15] was above 50 in each case.
Consider `CCCCCCCCCC(=O)N[C@@H](Cc1c[nH]c2ccccc12)C(=O)NC(CC(N)=O)C(=O)N[C@@H](CC(=O)O)C(=O)N[C@@H]1C(=O)NCC(=O)N[C@@H](CCCN)C(=O)N[C@@H](CC(=O)O)C(=O)N[C@H](C)C(=O)N[C@@H](CC(=O)O)C(=O)NCC(=O)N[C@H](CO)C(=O)N[C@@H]([C@H](C)CC(=O)O)C(=O)N[C@@H](CC(=O)c2ccccc2N)C(=O)O[C@@H]1C` (single isomer, unassigned) [DAPTOMYCIN], for which the EC50 in series [2] is 9.2 µM; in series [3] it was above 100 µM; in [10] it was above 100 µM; in [13], above 100 µM; in series [16], above 100 µM; in series [18] it was 0.68 µM. The compound further displayed an EC50 in series [19] of 1 µM. In addition, the CC50 at 48 h in series [20] and in [8] (THLE3 cells) was above 100 µM each time. In addition, the IC50 in series [21] was above 100 µM; in series [5], above 100 µM; in series [11] it was above 63 µM; in series [14], above 100 µM; in series [17], above 100 µM.
Regarding `O=C(Nc1ccc(Sc2nc3ccccc3s2)c(Cl)c1)c1cc(Br)cc(Br)c1O`, in [1], the “Ratio EC50” value was 5 - 15. The EC50 is 0.52 µM in series [2]; above 100 µM in [3]; 0.36 µM in series [6]; 2.4 µM in series [9]; above 100 µM in series [10]; 0.72 µM in series [12]. Besides, the EC50 was 66 µM in series [13], above 100 µM in series [16], 0.36 µM in [18] and 0.55 µM in series [19]. In addition, the CC50 came to 76 µM in series [4] and 14 µM in [8]. Further, the selectivity ratio in series [7] and in series [15] was above 50 throughout. Besides, the IC50 in series [11] is 6.8 µM; in series [14], 1.5 µM; in series [17], above 100 µM. The outcome in series [22] was Active.
In the case of `O=C(Nc1cccc(Cl)c1)c1cc(Br)ccc1O`, in series [1], the “Ratio EC50” value was 5 - 15. For the same compound, the EC50 in series [2] was above 100 µM; in series [3], above 100 µM; in series [6] it was 0.46 µM; in [9], 6.9 µM; in series [10], above 100 µM; in series [12], 0.44 µM. The EC50 was above 100 µM in [13], above 100 µM in [16], 0.46 µM in [18] and 0.53 µM in series [19]. Moreover, the results for the CC50 in series [4] and in series [8] were 15 µM and 4.1 µM, respectively. Besides, the IC50 in [21] was above 100 µM; in series [5] it was above 100 µM; in series [11], above 63 µM; in series [14] it was above 100 µM; in series [17] it was above 100 µM. In addition, in series [22], the outcome was Active.
